The source made the active and inactive calls. No cut-off for these calls is given here.
Key:
[1] = Cytotoxicity against human colon cancer cells after 48 hrs; type: functional; conditions: Cancer cell lines
Procedure, shortened: (§1)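 NCI 60-cell panel, values averaged per subpanel. Compounds were dissolved in DMSO and first screened at a single 10⁻⁵ M dose. Active ones then went to five concentrations at ten-fold dilutions, top 10⁻⁴ M (10⁻³ M for some), with 48 h exposure.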

[2] = Cytotoxicity against human CNS cancer cells after 48 hrs; type: functional; conditions: Cancer cell lines; procedure, shortened: as §1
[3] = Cytotoxicity against human leukemia cells after 48 hrs; type: functional; conditions: Leukemia cell; for CC50: read-out: LC50 (the source's name)
[4] = Cytotoxicity against human NSCLC cells after 48 hrs; type: functional; conditions: for CC50: read-out: LC50 (the source's name); procedure, shortened: as §1
[5] = Cytotoxicity against human prostate cancer cells after 48 hrs; type: functional; conditions: Cancer cell lines; for CC50: read-out: LC50 (the source's name); procedure, shortened: as §1
[6] = Cytotoxicity against human breast cancer cells after 48 hrs; type: functional; conditions: Cancer cell lines; procedure, shortened: as §1
[7] = Cytotoxicity against human renal cancer cells after 48 hrs; type: functional; conditions: Cancer cell lines
[8] = Cytotoxicity against human melanoma cells after 48 hrs; type: functional; conditions: Melanoma cell; for CC50: read-out: LC50 (the source's name)
[9] = Cytotoxicity against human ovarian cancer cells after 48 hrs; type: functional; conditions: Cancer cell lines; for CC50: read-out: LC50 (the source's name); procedure, shortened: as §1
[10] = Inhibition of bovine brain tubulin assembly after 20 mins
B1647 = assay: Cytotoxicity against human B1647 cells at 5 to 10 uM after 24 hrs by MTT assay; type: functional, cell-based
Procedure, shortened: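 B1647 human AML cells grown in IMDM with 5% human serum (37 °C, 5% CO2); 10⁶ cells per well in 1 mL exposed to 5 or 10 µM compound (DMSO) for 24 h. MTT 0.5 mg/mL added for 4 h at 37 °C, formazan dissolved overnight in 10% SDS/0.01 M HCl, A570 read. Four independent experiments.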

[11] = Inhibition of nox4 expression in human B1647 cells at 10 uM after 24 hrs by Western blot analysis relative to control; type: functional
Procedure, shortened: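 B1647 cells treated 24 h at 10 µM. Lysates (40 µg protein per lane) run on 10% SDS-PAGE and transferred to nitrocellulose. Blots probed with anti-Nox4, with β-tubulin as loading control, and detected by chemiluminescence. Bands quantified by densitometry in arbitrary units relative to control; three independent experiments.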

Row | SMILES | GI50 [1] [µM] | LC50 [1] [µM] | GI50 [2] [µM] | LC50 [2] [µM] | GI50 [3] [µM] | CC50 [3] [µM] | GI50 [4] [µM] | TGI [4] [µM] | CC50 [4] [µM] | GI50 [5] [µM] | CC50 [5] [µM] | GI50 [6] [µM] | LC50 [6] [µM] | GI50 [7] [µM] | LC50 [7] [µM] | GI50 [8] [µM] | CC50 [8] [µM] | GI50 [9] [µM] | CC50 [9] [µM] | IC50 [10] [µM] | further results
1 | COc1ccc(OC)c2c1NC(=O)/C2=C\c1cc(OC)c(OC)c(OC)c1 | 4 | 41.7 | 5.5 | 54.9 | 2.6 | 79.4 | 7.1 | 25.1 | 74.1 | 4.3 | 58.9 | 2.2 | 64.6 | 4.5 | 54.9 | 5.2 | 44.7 | 4.6 | 77.6 | > 20 | TGI [1]: 15.5 µM; TGI [2]: 20.4 µM; TGI [3]: 14.1 µM; TGI [5]: 22.9 µM; TGI [7]: 18.6 µM; TGI [8]: 18.6 µM; TGI [9]: 23.4 µM
2 | COc1cc(/C=C2\C(=O)Nc3ccc(N(C)C)cc32)cc(OC)c1OC | 2.4 | 81.3 | 2.9 | 81.3 | 1.1 | 81.3 | 4.2 | 41.7 |  | 2.5 |  | 2.1 |  | 3.8 | 83.2 | 3.5 |  | 3.2 | 81.3 | > 20 | TGI [1]: 34.7 µM; TGI [2]: 25.1 µM; Activity (B1647): Active; TGI [5]: 43.6 µM; TGI [6]: 37.1 µM; TGI [8]: 42.7 µM
3 | COc1ccc2c(c1)/C(=C\c1cc(OC)c(OC)c(OC)c1)C(=O)N2C | 2.6 | 63.1 | 2.4 |  | 1.4 | 87.1 | 3.7 | 46.8 | 83.2 | 2.6 |  | 2.7 |  | 3.2 |  | 3.1 | 85.1 | 3.5 |  | > 20 | TGI [1]: 16.6 µM; TGI [2]: 14.1 µM; TGI [9]: 28.2 µM
4 | COc1cc(/C=C2\C(=O)Nc3c(Cl)ccc(Cl)c32)cc(OC)c1OC |  |  |  |  |  |  |  |  |  |  |  |  |  |  |  |  |  |  |  |  | Activity (B1647): Active
5 | CC[C@]1(O)C[C@H]2CN(CCc3c([nH]c4ccccc34)[C@@](C(=O)OC)(c3cc4c(cc3OC)N(C=O)[C@H]3[C@@](O)(C(=O)OC)[C@H](OC(C)=O)[C@]5(CC)C=CCN6CC[C@]43[C@@H]65)C2)C1 [VINCRISTINE] |  |  |  |  |  | 631 |  |  |  |  | 316 |  |  |  |  |  |  |  | 316 |  | 
6 | COc1cc(/C=C2\C(=O)N(C)c3ccc(Cl)cc32)cc(OC)c1OC | 4 | 67.6 | 4.3 | 81.3 | 2.3 | 67.6 | 7.4 | 28.2 | 85.1 | 3.2 |  | 3.7 |  | 4.7 | 85.1 | 5 | 69.2 | 5.9 | 93.3 | > 20 | TGI [1]: 18.2 µM; TGI [2]: 24.5 µM; TGI [3]: 14.4 µM; TGI [5]: 11.2 µM; TGI [6]: 17.4 µM; TGI [9]: 36.3 µM
7 | COc1cc(/C=C2\C(=O)Nc3cc(OC(F)(F)F)ccc32)cc(OC)c1OC | 2.8 | 37.1 | 2.6 | 33.9 | 2.3 |  | 2.9 | 14.1 | 51.3 | 4.6 | 83.2 | 2.1 | 60.3 | 3.3 | 34.7 | 2.6 | 44.7 | 2.9 | 49 | > 20 | TGI [1]: 10.2 µM; TGI [3]: 27.5 µM; TGI [5]: 29.5 µM; TGI [7]: 12.6 µM; TGI [8]: 10.7 µM; TGI [9]: 11.2 µM
8 | COc1cc(/C=C2/C(=O)N(C)c3ccc(O)cc32)cc(OC)c1OC | 4.3 | 47.9 | 4.3 | 53.7 | 2.2 | 81.3 | 6.3 | 24.6 | 77.6 | 2.8 | 22.9 | 3.2 | 61.7 | 5.7 | 70.8 | 4.9 | 43.6 | 5.5 | 79.4 | > 20 | TGI [1]: 18.2 µM; TGI [6]: 15.1 µM; TGI [7]: 22.4 µM; TGI [8]: 16.2 µM; TGI [9]: 26.3 µM
9 | c1ccc2c(c1)[I+]c1ccccc1-2 [DIPHENYLENEIODONIUM] |  |  |  |  |  |  |  |  |  |  |  |  |  |  |  |  |  |  |  |  | fold change (FC) [11]: 0.73
10 | COc1cc(/C=C2\C(=O)N(Cc3ccc(Cl)cc3)c3ccccc32)cc(OC)c1OC | 2.2 | 14.4 | 3.4 | 46.8 | 1.5 | 50.1 | 3.4 | 14.4 | 56.2 | 2.2 | 33.1 | 2.4 | 95.5 | 2.5 | 43.6 | 2.9 | 26.9 | 3.4 | 51.3 | > 20 | TGI [2]: 15.1 µM; Activity (B1647): Active; TGI [6]: 12.9 µM; TGI [9]: 22.9 µM
11 | COc1ccc(CN2C(=O)/C(=C/c3cc(OC)c(OC)c(OC)c3)c3cc(OC)ccc32)cc1 | 1.9 | 7.9 | 2.2 | 33.9 | 2.7 |  | 2.3 | 11.2 | 33.1 | 3.2 | 83.2 | 2.6 | 79.4 | 2.4 | 28.8 | 2.1 | 23.4 | 2.4 | 50.1 | > 20 | TGI [3]: 27.5 µM; TGI [5]: 14.1 µM; TGI [6]: 13.8 µM
12 | COc1cc(/C=C2\C(=O)Nc3cc(Cl)ccc32)cc(OC)c1OC | 0.8 | 22.9 | 1.6 | 18.6 | 0.5 | 56.2 | 2 |  | 29.5 | 1.5 | 17 | 0.8 | 31.6 | 1.6 | 14.1 | 1.9 | 19 | 1.9 | 17.4 | 15 | 
13 | COc1ccc(CN2C(=O)/C(=C\c3cc(OC)c(OC)c(OC)c3)c3ccccc32)cc1 | 1.8 | 8.3 | 2.5 | 26.3 | 2.2 |  | 2 |  | 38.9 | 2.7 |  | 2.3 | 93.3 | 2 | 45.7 | 1.7 | 19.5 | 2.6 | 67.6 | > 20 | TGI [2]: 10.5 µM; TGI [3]: 27.5 µM; TGI [5]: 26.3 µM; TGI [6]: 17.4 µM; TGI [9]: 21.4 µM

Reference: ChEMBL document CHEMBL2385029, “Cytotoxic activities of substituted 3-(3,4,5-trimethoxybenzylidene)-1,3-dihydroindol-2-ones and studies on their mechanisms of action” (Eur J Med Chem, 2013)
